Data set [1] has as its system Rattus norvegicus. The data set can be described thus: Antiinflammatory activity against carrageenan-induced paw edema in Albino rat assessed as oedema inhibition relative to control at 40 mg/kg, po. The data set is classed as functional. Summed up:
(§1)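 Rats given test compound orally; 30 min later, 0.2 mL of 1% carrageenan in 0.9% NaCl injected subcutaneously into plantar aponeurosis of the hind paw. Paw volume measured by water plethysmometer before and at 3 h. Mean paw-volume increase compared with a carrageenan-only control group of five rats. % inhibition = (1 − Gt/Gc) × 100. Values are means of three determinations.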
(In general: The carrageenan paw model is a standard test of acute inflammation.)

Data set [2] concerns Rattus norvegicus. Nature of the data set: Toxicity in rat assessed as incidence of hyperaemia at 100 mg/kg, po. The conditions noted are these: in vivo. Also on record: dose 100 mg/kg, route oral. The data set is classed as organism-based. A digest of the protocol:
(§2)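 Groups of 10 rats (200–230 g), fasted 24 h, dosed orally; controls untreated. Sacrificed 5 h after dosing. Stomach and small intestine examined under microscope for hyperaemia, epithelial shedding, petechiae, frank haemorrhage, erosion or discrete ulceration with or without perforation. Result expressed as percentage of animals affected.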

In data set [3] the test system is Rattus norvegicus. Nature of the data set: Toxicity in rat assessed as incidence of ulcer at 100 mg/kg, po. The data set is classed as organism-based. Also noted: dose 100 mg/kg, route oral. The following applies: in vivo. Summed up:
as §2

The test system of data set [4] is Rattus norvegicus. The data set can be described thus: Toxicity in rat assessed as incidence of ulcer at 200 mg/kg, po. The data set is classed as organism-based. The conditions noted are these: in vivo. Also noted: dose 200 mg/kg, route oral. Summed up: as §2
Data set [5] has as its system Rattus norvegicus. The data set can be described thus: Toxicity in rat assessed as incidence of hyperaemia at 400 mg/kg, po. The data set is classed as organism-based. Also noted: dose 400 mg/kg, route oral. The following applies: in vivo. A digest of the protocol:
as §2

The species named for data set [6] is Oryctolagus cuniculus. The data set can be described thus: Inhibition of rabbit microsomal COX at 10 uM. Summed up: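 COX source: microsomal pellet from minced, homogenized rabbit distal colon mucosa in 0.1 M Tris, pH 8.0, used immediately. Microsomes preincubated with test agent 10 min at 37 °C in Tris-HCl pH 8.0 with 2 mM glutathione, 5 mM L-tryptophan and 1 µM haematin. Then 20 µM arachidonic acid plus [1-14C] tracer added for 5 min at 37 °C. PGE2 separated by isocratic HPLC; co-eluting radioactivity counted by scintillation. % inhibition calculated versus paired controls.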

In data set [7] the test system is Rattus norvegicus. Nature of the data set: Antiinflammatory activity against carrageenan-induced paw edema in Albino rat assessed as oedema inhibition relative to control at 80 mg/kg, po. It counts as functional. Summed up:
as §1

Data set [8] has as its system Rattus norvegicus. Nature of the data set: Toxicity in rat assessed as incidence of ulcer at 400 mg/kg, po. The data set is classed as organism-based. The conditions noted are these: in vivo. Also on record: dose 400 mg/kg, route oral. Summed up:
as §2

Data set [9] concerns Rattus norvegicus. Nature of the data set: Antiinflammatory activity against carrageenan-induced paw edema in Albino rat assessed as oedema inhibition relative to control at 20 mg/kg, po. It counts as functional. Summed up:
as §1

The test system of data set [10] is Rattus norvegicus. The data set can be described thus: Antiinflammatory activity against carrageenan-induced paw edema in po dosed Albino rat assessed as oedema inhibition. It counts as functional.
Data set [11] is described as follows: Toxicity in ip dosed Albino mouse. It counts as organism-based. The conditions noted are these: in vivo, read-out: ALD50. Summed up: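 Albino mice, 25–30 g, groups of 10, given test compounds intraperitoneally at different dose levels. Mortality per group recorded 24 h after dosing. Approximate 50% lethal dose (ALD50) calculated from mortality data by the Smith method.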

Data set [12] deals with Rattus norvegicus. Nature of the data set: Toxicity in rat assessed as incidence of hyperaemia at 200 mg/kg, po. The following applies: in vivo. It counts as organism-based. Also on record: dose 200 mg/kg, route oral. Summed up: as §2

Each structure is given as a SMILES string. Calls of active or inactive are those of the source. The rule behind the calls is not given here. Where only a bound is given, the exact number is not on record here.

As a reminder, the inhibition in vivo is the drop in the measured response relative to a control, in per cent. One may read the inhibition as the relative decrease from the control value, in per cent. A low value points to little suppression. The term ED50 denotes the midpoint of the dose-response relation. On to `Cc1ccc(C(=O)Oc2ccc(Cl)cc2C(=O)c2ccc(Cl)cc2)cc1`, for which the inhibition in vivo at 40 mg/kg in data set [1] is 30.4%. Besides, the Activity in [2] is 50%; in [3], 10%; in data set [4], 15%; in [5], 100%; in data set [8], 20%; in [12], 70%. The inhibition in data set [6] is 85%. In addition, the inhibition in vivo at 80 mg/kg in data set [7] stood at 77.1%. Moreover, in data set [9], the inhibition in vivo at 20 mg/kg amounted to 29.2%. Moreover, the ED50 in [10] came to 60.5 mg/kg. The LD50 in [11] was more than 1000 mg/kg.

Consider `Cc1ccc(OC(=O)c2ccccc2)c(C(=O)c2ccccc2)c1`, for which the inhibition in vivo at 40 mg/kg in data set [1] is 29.9%. Also, the Activity in [2] amounted to 40%; in data set [3], 10%; in [4] it was 20%; in data set [5], 100%; in data set [8], 40%; in [12], 60%. For the same compound, the inhibition in data set [6] is 20%. Further, the inhibition in vivo at 80 mg/kg in data set [7] came to 56.4%. In addition, in [9], the inhibition in vivo at 20 mg/kg came out at 15.1%. Besides, in data set [10], the ED50 turned out to be 78.6 mg/kg. Also, the LD50 in [11] is more than 1000 mg/kg.

For `Cc1ccc(C(=O)Oc2ccc(C)cc2C(=O)c2ccccc2)cc1`, the inhibition in vivo at 40 mg/kg in [1] was 29.4%. The Activity came to 20% in [2]; 45% in data set [3]; 55% in data set [4]; 55% in data set [5]; 80% in [8]; 35% in data set [12]. Also, the outcome in data set [6] was inactive. Further, the inhibition in vivo at 80 mg/kg in data set [7] was 46.5%. Further, the inhibition in vivo at 20 mg/kg in [9] turned out to be 15.5%. The ED50 in [10] turned out to be 75.5 mg/kg. Besides, in [11], the LD50 is more than 1000 mg/kg.

With `O=C(Oc1ccc(Cl)cc1C(=O)c1ccc(Cl)cc1)c1ccc(Cl)cc1`, in [1], the inhibition in vivo at 40 mg/kg came out at 48.5%. For the same compound, the Activity was determined as 60% in data set [2]; 5% in data set [3]; 10% in [4]; 100% in [5]; 15% in data set [8]; 80% in data set [12]. Also, the inhibition in data set [6] stood at 60%. Further, the inhibition in vivo at 80 mg/kg in data set [7] came to 60.1%. Also, the inhibition in vivo at 20 mg/kg in [9] was found to be 35.5%. Further, the ED50 in data set [10] was determined as 65.5 mg/kg. Moreover, the LD50 in [11] was more than 1000 mg/kg.

Turning to `O=C(Oc1ccc(Cl)cc1C(=O)c1cccc(Cl)c1Cl)c1ccccc1`, in [1], the inhibition in vivo at 40 mg/kg is 29.8%. The Activity is given as 70% in [2]; 10% in [3]; 20% in data set [4]; 100% in data set [5]; 40% in data set [8]; 90% in data set [12]. In data set [6], this compound gave an inhibition of 40%. Further, the inhibition in vivo at 80 mg/kg in data set [7] was 63.8%. In data set [9], the inhibition in vivo at 20 mg/kg was found to be 21.1%. Also, the ED50 in [10] was determined as 63.6 mg/kg. The LD50 in data set [11] was more than 1000 mg/kg.

Take `Cc1ccc(OC(=O)c2cccc(Cl)c2)c(C(=O)c2cccc(Cl)c2)c1`: in data set [1], the inhibition in vivo at 40 mg/kg came to 29.9%. Also, the Activity in [2] is listed as 25%; in data set [3] it was 50%; in data set [4], 65%; in data set [5], 50%; in data set [8], 75%; in [12] it was 40%. In data set [6], the outcome was inactive. Moreover, the inhibition in vivo at 80 mg/kg in data set [7] is 56.4%. Also, the inhibition in vivo at 20 mg/kg in data set [9] turned out to be 15.1%. Besides, the ED50 in data set [10] was determined as 55.7 mg/kg. For the same compound, in [11], the LD50 was more than 1000 mg/kg.

For `Cc1ccc(C(=O)c2cc(C)ccc2OC(=O)c2ccc(Cl)cc2)cc1`, the inhibition in vivo at 40 mg/kg in data set [1] is 46.5%. Also, the Activity in data set [2] turned out to be 25%; in [3], 15%; in data set [4] it was 25%; in data set [5], 75%; in data set [8], 18%; in data set [12] it was 50%. In addition, the outcome in [6] was inactive. Also, in data set [7], the inhibition in vivo at 80 mg/kg stood at 85.5%. The inhibition in vivo at 20 mg/kg in [9] came out at 31.4%. Besides, in data set [10], the ED50 was found to be 57.3 mg/kg. Also, the LD50 in data set [11] was more than 1000 mg/kg.

With `Cc1ccc(OC(=O)c2ccccc2)c(C(=O)c2ccc(Cl)cc2)c1`, the inhibition in vivo at 40 mg/kg in [1] amounted to 24.2%. Further, the Activity in data set [2] amounted to 20%; in data set [3], 40%; in data set [4], 50%; in [5], 60%; in [8] it was 80%; in [12] it was 40%. Further, the result in data set [6] was inactive. Also, the inhibition in vivo at 80 mg/kg in data set [7] stood at 47.5%. Further, the inhibition in vivo at 20 mg/kg in data set [9] came to 14.7%. For the same compound, in data set [10], the ED50 is 77.9 mg/kg. Besides, the LD50 in data set [11] is more than 1000 mg/kg.

In the case of `Cc1ccc(OC(=O)c2ccccc2C)c(C(=O)c2ccccc2C)c1`, the inhibition in vivo at 40 mg/kg in [1] is 33.9%. For the same compound, the Activity in data set [2] is 50%; in data set [3], 20%; in data set [4], 30%; in [5], 90%; in data set [8], 40%; in data set [12] it was 70%. In data set [6], this compound had an inhibition of 70%. Moreover, in data set [7], the inhibition in vivo at 80 mg/kg is 64.8%. For the same compound, the inhibition in vivo at 20 mg/kg in [9] amounted to 17.5%. The ED50 in data set [10] was 78.9 mg/kg. In data set [11], the LD50 was more than 1000 mg/kg.

The values above are taken from ChEMBL document CHEMBL1147917, “Synthesis and crystallographic analysis of benzophenone derivatives--the potential anti-inflammatory agents” (Bioorg Med Chem, 2007).
